Fh CTSL1 inh = blocks F. hepatica cathepsin L1 in PFM18AAP counter-screen; AID 1906; 0.49% of 300,000 active; recombinant F. hepatica cathepsin L1, Z-Leu-Arg-MCA fluorescence; inhibition, % at 5.96 µM;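 active = inhibition above the mean of all tested compounds plus 3 SD, set per screening campaign, cut at about 17% in these data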
PREPL inh = human PREPL enzyme inhibition | AID 2751 | inhibition, % at 5.96 µM | recombinant PREPL, fluorescence polarization activity-based probe | 0.68% of 320,000 active | Q4J6C6; in the data active = inhibition above about 43%
UCH37 inh = inhibitors of human deubiquitinating enzyme UCH37; Q9Y5K5; purified proteasome/UCH37, Ub-AMC cleavage fluorescence; inhibition, % (test concentration not listed); 0.33% of 330,000 active; AID 588478;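 active = mean inhibition over replicate wells above about 20%, limit read from the data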
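assay system = human UCH37 enzyme supplied as purified proteasome complex | amount = proteasome at 0.15 nM in the dispensed enzyme solution | schedule = 30 min compound-proteasome preincubation then 25 min substrate reaction, room temperature | measured by = fluorescence, ex 355 nm, em 460 nm | benchmarks = no-proteasome wells (full inhibition) and compound-free wells (no inhibition)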
PP5 primary = blocks human protein phosphatase 5 activity. P53041. purified PP5c, OMFP substrate fluorescence. inhibition, % at 6.7 µM. 0.18% of 320,000 active. AID 1987;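 active = inhibition above the campaign's mean inhibition across all tested compounds plus 3 SD, cut at about 9.5% in these data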
UBC13 polyUb = inhibitors of human UBC13 polyubiquitin chain formation | AID 485273 | P61088 | inhibition, % at 20 µM | TR-FRET | 0.47% of 330,000 active; in the data active = inhibition above about 45%, passing the limit was not always enough; inconclusive = no clear call, values can overlap the other calls
Target sequence (P61088 whole entry, looked up): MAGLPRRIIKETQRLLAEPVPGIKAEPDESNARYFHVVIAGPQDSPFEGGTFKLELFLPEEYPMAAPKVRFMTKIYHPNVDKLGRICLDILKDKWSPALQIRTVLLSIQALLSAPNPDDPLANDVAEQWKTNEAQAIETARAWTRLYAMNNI
PP1 counter = counter-screen for PP5 inhibitors: inhibitors of human PP1-alpha | P62136 | purified PP1alpha, OMFP fluorescence | inhibition, % at 6.7 µM | 0.9% of 320,000 active | AID 2235;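 active = inhibition above the mean inhibition of all tested compounds plus 3 SD, computed separately for each screening campaign, cut at about 15% in these data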
Casp3 UBC13 ctr = inhibits human caspase-3 in UBC13 counter-screen; shares compounds with UBC13 polyUb; Recombinant caspase-3, Caspase-Glo 3/7 luminescence, 60 min; inhibition, % at 20 µM; 4% of 1,400 active; AID 488856;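 active = mean inhibition across replicates above about 26%, limit read from the data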
Target sequence (P42574 whole entry, looked up): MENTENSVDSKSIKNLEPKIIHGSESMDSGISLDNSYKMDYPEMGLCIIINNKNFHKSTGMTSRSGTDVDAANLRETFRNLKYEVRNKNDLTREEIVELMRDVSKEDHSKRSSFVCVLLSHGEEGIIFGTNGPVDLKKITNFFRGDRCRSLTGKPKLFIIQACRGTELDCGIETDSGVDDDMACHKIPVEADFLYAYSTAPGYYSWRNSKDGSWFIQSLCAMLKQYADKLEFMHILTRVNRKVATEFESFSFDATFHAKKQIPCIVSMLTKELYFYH
UBC13 conf = confirmation of human UBC13 polyubiquitin inhibitors; shares compounds with UBC13 polyUb; inhibition, % at 10 µM; UBC13 polyubiquitination, TR-FRET, biochemical; AID 488859; 68% of 1,400 active; in the data active = inhibition above about 45%; inconclusive = no clear call, values can overlap the other calls
A number is an active result; - = inactive; ? = inconclusive; . = no result given. Only some compounds are listed: those with a hit (about 2.3% of all), similar ones and a draw of the others.

SMILES	Fh CTSL1 inh	PREPL inh	UCH37 inh	PP5 primary	UBC13 polyUb	PP1 counter	Casp3 UBC13 ctr	UBC13 conf
CCOC(=O)c1nn(-c2ccccc2)c(=O)cc1OCC(=O)Nc1ccccc1OCC	-	-	-	-	56.7	-	-	?
O=C(O)C(Cc1ccccc1)N1C(=O)c2ccccc2C1=O (stereo not drawn)	-	-	-	-	-	-	.	.
COc1ccc(NC(=O)CS(=O)CC(=O)Nc2cc(Cl)ccc2OC)cc1 (stereo not drawn)	-	-	-	-	53.6	-	-	53.3
CC(NC(=O)c1ccc(Br)o1)c1ccccc1 (stereo not drawn)	-	-	-	-	-	-	.	.
Cc1ccc(CN2CCSc3ccc(C(=O)NC4CCN(Cc5ccccc5)CC4)cc32)cc1	-	-	-	-	62.1	-	-	?
CC(C)C[C@H](NC(=O)c1nc[nH]c1C(=O)N[C@@H](CCCCN)C(=O)OC(C)(C)C)C(=O)OC(C)(C)C	.	-	-	.	53.2	.	-	53.4
CN(C)CCOc1ccc(-c2c(-c3ccccc3)sc3ccccc23)cc1	.	-	-	.	82.3	.	-	90.4
CN1CCN(C(=O)CCN2C(=O)/C(=C/c3ccccc3Cl)SC2=S)CC1	-	-	-	-	69.3	-	-	87.0
CCOC(=O)c1c(N=CC2C(=O)CC(C)(C)CC2=O)sc(C)c1C	.	.	-	.	.	.	.	.
C#CCOCCOCCOCCNc1nc(N2CCN(C(=O)[C@H](CCCCN)n3cc([C@@H](N)CC(N)=O)nn3)CC2)nc(N2CCN(C(=O)[C@H](CCCCN)n3cc([C@@H](N)CC(N)=O)nn3)CC2)n1	.	-	-	.	108.4	.	-	111.0
CC(C)(C)OC(=O)[C@H](Cc1ccccc1)NC(=O)c1nc[nH]c1C(=O)N[C@@H](CCCCN)C(=O)OC(C)(C)C	.	-	-	.	72.6	.	-	75.5
O=C(CCN1C(=O)/C(=C/c2ccccc2Cl)SC1=S)NCCCN1CCOCC1	-	-	-	-	45.0	-	-	61.3
CCc1ccc(C2CC(c3ccc(F)cc3)Nc3nc(N)nn32)cc1 (stereo not drawn)	-	-	-	-	48.7	-	-	-
Cn1c(=O)c2c(ncn2Cc2cccc(Cl)c2)n(C)c1=O	-	-	-	-	74.3	-	-	74.9
C=CCn1c(COc2ccccc2)nnc1SCC(=O)NN=Cc1ccc(C)cc1	.	.	-	.	.	.	.	.
COc1ccccc1N1CCN(N=Cc2cccc(OC)c2O)CC1	.	.	-	.	.	.	.	.
c1ccc2c(-c3ccc(OCCN4CCCCC4)cc3)c(-c3ccsc3)sc2c1	.	-	.	.	58.5	.	-	55.8
C#CCOCCOCCOCCNc1nc(N2CCN(C(=O)C([C@@H](C)O)n3cc([C@@H](N)CCCCN)nn3)CC2)nc(N2CCN(C(=O)[C@H](CCCCN)n3cc([C@@H](N)CC(N)=O)nn3)CC2)n1 (stereo partly drawn)	.	-	-	.	103.1	.	-	106.1
CCOc1ccc(NC(=O)Cn2c(=O)n(CCCC(=O)NC3CCN(Cc4ccccc4)CC3)c(=O)c3ccccc32)cc1	-	-	-	-	91.8	-	-	96.8
COC1=CC(=O)C(O)=C(CCCCCCC/C=C/CCCCCCCC2=C(O)C(=O)C=C(OC)C2=O)C1=O	-	-	.	-	-	-	.	.
O=C(Nc1nc(-c2ccccn2)cs1)C1CC1	-	-	-	-	-	-	.	.
CCOc1ccc(S(=O)(=O)Nc2cc(SCC(=O)O)c(O)c3ccccc23)cc1	.	.	-	.	.	.	.	.
Cc1cc(C)nc(SCc2ccc(C(=O)NN=Cc3cccc(O)c3O)cc2)n1	.	.	-	.	.	.	.	.
COc1ccc(-c2nc3cnccn3c2NCc2ccccc2)cc1SC1CCCCC1	-	-	-	-	-	-	.	.
O=c1cc(NN=Cc2ccccc2)[nH]c(=O)[nH]1	.	.	-	.	.	.	.	.
Cc1cc(C)nc(N=C(N)Nc2ccc(F)c([N+](=O)[O-])c2)n1	.	.	-	.	.	.	.	.
CCN(N=Cc1ccc(N(C)C)cc1)c1nc2ccccc2[nH]1	.	.	-	.	.	.	.	.

Source: PubChem BioAssay (several laboratories)
